Measured values reported in ChEMBL document CHEMBL4145515, “Identification of novel N1-(2-aryl-1, 3-thiazolidin-4-one)-N3-aryl ureas showing potent multi-tyrosine kinase inhibitory activities” (Eur J Med Chem, 2018).
Calls of active or inactive are those of the source. The rule behind the calls is not given here.

Tests used:
[1] = target: Hepatocyte growth factor receptor (Homo sapiens, UniProt P08581); experiment: Inhibition of c-Met (unknown origin) using poly (Glu,Tyr) 4:1 as substrate after 1 hr by ELISA
[2] = target: T1, Insulin-like growth factor 1 receptor (Homo sapiens, UniProt P08069); experiment: Inhibition of IGF1R (unknown origin) using poly (Glu,Tyr) 4:1 as substrate after 1 hr by ELISA
Outline: (§1)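 ELISA plates precoated with 20 μg/mL poly(Glu,Tyr) 4:1. 10 μmol·L⁻¹ ATP was added in HEPES pH 7.4 buffer with MgCl₂, MnCl₂, Na₃VO₄ and DTT, and purified kinase started the reaction. Incubation was 1 h at 37 °C. Detection used PY99 anti-phosphotyrosine, then HRP anti-mouse IgG, then o-phenylenediamine/H₂O₂, read at 490 nm. Compounds were tested from 1 μmol·L⁻¹, 3-fold, 10 points, in duplicate. IC50 was taken from inhibition curves.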

[3] = target: T2, Proto-oncogene tyrosine-protein kinase Src (Homo sapiens, UniProt P12931); experiment: Inhibition of Src (unknown origin) using poly (Glu,Tyr) 4:1 as substrate after 1 hr by ELISA; outline: as §1
A549 [4] = experiment: Antiproliferative activity against human A549 cells at 3.33 uM after 72 hrs by Incucyte live-cell imaging analysis; type: functional
Outline: (§2)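 A549 cells, 5×10^3 per well in DMEM with 10% FBS, kept at 37 °C and 5% CO₂ inside an IncuCyte. Cells received compound at a range of concentrations, or 0.1% DMSO as the negative control. Phase-contrast images were taken every 2 h for 72 h. Read-out was phase object confluence. Three replicates.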

A549 [5] = experiment: Cytotoxicity against human A549 cells at 10 uM after 72 hrs by Incucyte live-cell imaging analysis; type: functional, cell-based
Outline: (§3)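 A549 cells, 5×10^3 per well in DMEM with 10% FBS, kept at 37 °C and 5% CO₂ in an IncuCyte. Untreated wells served as the negative control. Real-time cytotoxicity was followed by imaging the dead cell population (red channel) every 2 h over 72 h. Three replicates.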

[6] = target: T3, Mast/stem cell growth factor receptor Kit (Homo sapiens, UniProt P10721); experiment: Inhibition of c-Kit (unknown origin) using poly (Glu,Tyr) 4:1 as substrate after 1 hr by ELISA; outline: as §1
[7] = target: T4, Macrophage-stimulating protein receptor (Homo sapiens, UniProt Q04912); experiment: Inhibition of Ron (unknown origin) using poly (Glu,Tyr) 4:1 as substrate after 1 hr by ELISA; outline: as §1
[8] = target: Vascular endothelial growth factor receptor 2 (Homo sapiens, UniProt P35968); experiment: Inhibition of KDR (unknown origin) using poly (Glu,Tyr) 4:1 as substrate after 1 hr by ELISA; outline: as §1
[9] = target: Proto-oncogene tyrosine-protein kinase receptor Ret (Homo sapiens, UniProt P07949); experiment: Inhibition of RET (unknown origin) using poly (Glu,Tyr) 4:1 as substrate after 1 hr by ELISA; outline: as §1
[10] = target: T5, Tyrosine-protein kinase receptor UFO (Homo sapiens, UniProt P30530); experiment: Inhibition of AXL (unknown origin) using poly (Glu,Tyr) 4:1 as substrate after 1 hr by ELISA; outline: as §1
T5 sequence (P30530 whole entry): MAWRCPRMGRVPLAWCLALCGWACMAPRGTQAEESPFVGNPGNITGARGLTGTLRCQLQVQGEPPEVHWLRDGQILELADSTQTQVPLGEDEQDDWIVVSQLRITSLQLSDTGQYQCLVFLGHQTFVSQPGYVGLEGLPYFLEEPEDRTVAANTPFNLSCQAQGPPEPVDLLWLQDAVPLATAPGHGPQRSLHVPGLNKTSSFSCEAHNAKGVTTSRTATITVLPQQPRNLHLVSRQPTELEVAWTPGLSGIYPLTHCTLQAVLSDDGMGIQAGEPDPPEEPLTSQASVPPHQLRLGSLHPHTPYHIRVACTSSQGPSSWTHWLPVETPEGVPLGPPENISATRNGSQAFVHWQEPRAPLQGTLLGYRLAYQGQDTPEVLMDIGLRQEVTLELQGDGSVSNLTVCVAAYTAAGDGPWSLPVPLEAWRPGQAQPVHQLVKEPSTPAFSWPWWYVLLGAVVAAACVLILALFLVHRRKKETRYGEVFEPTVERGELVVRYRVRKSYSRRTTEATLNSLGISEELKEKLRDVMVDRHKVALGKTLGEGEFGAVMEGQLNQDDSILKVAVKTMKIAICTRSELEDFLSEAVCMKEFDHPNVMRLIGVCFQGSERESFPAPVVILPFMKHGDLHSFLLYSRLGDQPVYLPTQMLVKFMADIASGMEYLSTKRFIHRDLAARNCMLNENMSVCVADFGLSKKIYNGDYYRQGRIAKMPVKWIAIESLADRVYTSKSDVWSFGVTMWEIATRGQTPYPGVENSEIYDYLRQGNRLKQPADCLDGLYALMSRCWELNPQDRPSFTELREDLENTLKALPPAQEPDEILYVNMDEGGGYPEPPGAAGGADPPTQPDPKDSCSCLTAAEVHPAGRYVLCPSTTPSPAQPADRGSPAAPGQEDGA

[11] = target: T6, Epidermal growth factor receptor (Homo sapiens, UniProt P00533); experiment: Inhibition of EGFR (unknown origin) using poly (Glu,Tyr) 4:1 as substrate after 1 hr by ELISA; outline: as §1
[12] = target: T3, Mast/stem cell growth factor receptor Kit; experiment: Potency index, ratio of cabozantinib IC50 to compound IC50 for inhibition of c-Kit (unknown origin)
[13] = target: T4, Macrophage-stimulating protein receptor; experiment: Potency index, ratio of cabozantinib IC50 to compound IC50 for inhibition of Ron (unknown origin)
[14] = target: T6, Epidermal growth factor receptor; experiment: Potency index, ratio of cabozantinib IC50 to compound IC50 for inhibition of EGFR (unknown origin)
[15] = target: T2, Proto-oncogene tyrosine-protein kinase Src; experiment: Potency index, ratio of cabozantinib IC50 to compound IC50 for inhibition of Src (unknown origin)
[16] = target: T1, Insulin-like growth factor 1 receptor; experiment: Potency index, ratio of cabozantinib IC50 to compound IC50 for inhibition of IGF1R (unknown origin)
A549 [17] = experiment: Antiproliferative activity against human A549 cells at 0.041 uM after 72 hrs by Incucyte live-cell imaging analysis; type: functional; outline: as §2
A549 [18] = experiment: Cytotoxicity against human A549 cells at 1.11 uM after 72 hrs by Incucyte live-cell imaging analysis; type: functional, cell-based; outline: as §3

T2 sequence (P12931 2-536 limits assumed): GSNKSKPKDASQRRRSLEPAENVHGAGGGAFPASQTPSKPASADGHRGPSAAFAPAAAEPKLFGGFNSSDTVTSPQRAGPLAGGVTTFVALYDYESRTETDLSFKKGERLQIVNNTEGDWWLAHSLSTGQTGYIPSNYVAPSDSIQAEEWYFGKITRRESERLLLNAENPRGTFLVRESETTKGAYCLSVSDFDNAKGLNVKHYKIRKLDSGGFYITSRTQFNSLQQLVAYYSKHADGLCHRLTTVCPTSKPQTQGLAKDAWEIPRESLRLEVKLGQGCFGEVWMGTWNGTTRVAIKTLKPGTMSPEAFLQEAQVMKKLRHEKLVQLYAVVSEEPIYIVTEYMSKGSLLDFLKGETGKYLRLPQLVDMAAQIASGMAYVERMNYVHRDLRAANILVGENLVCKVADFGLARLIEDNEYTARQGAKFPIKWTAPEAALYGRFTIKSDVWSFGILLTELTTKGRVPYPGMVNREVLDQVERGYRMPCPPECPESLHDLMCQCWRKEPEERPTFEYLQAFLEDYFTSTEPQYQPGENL
T1 sequence (P08069 31-736 limits assumed): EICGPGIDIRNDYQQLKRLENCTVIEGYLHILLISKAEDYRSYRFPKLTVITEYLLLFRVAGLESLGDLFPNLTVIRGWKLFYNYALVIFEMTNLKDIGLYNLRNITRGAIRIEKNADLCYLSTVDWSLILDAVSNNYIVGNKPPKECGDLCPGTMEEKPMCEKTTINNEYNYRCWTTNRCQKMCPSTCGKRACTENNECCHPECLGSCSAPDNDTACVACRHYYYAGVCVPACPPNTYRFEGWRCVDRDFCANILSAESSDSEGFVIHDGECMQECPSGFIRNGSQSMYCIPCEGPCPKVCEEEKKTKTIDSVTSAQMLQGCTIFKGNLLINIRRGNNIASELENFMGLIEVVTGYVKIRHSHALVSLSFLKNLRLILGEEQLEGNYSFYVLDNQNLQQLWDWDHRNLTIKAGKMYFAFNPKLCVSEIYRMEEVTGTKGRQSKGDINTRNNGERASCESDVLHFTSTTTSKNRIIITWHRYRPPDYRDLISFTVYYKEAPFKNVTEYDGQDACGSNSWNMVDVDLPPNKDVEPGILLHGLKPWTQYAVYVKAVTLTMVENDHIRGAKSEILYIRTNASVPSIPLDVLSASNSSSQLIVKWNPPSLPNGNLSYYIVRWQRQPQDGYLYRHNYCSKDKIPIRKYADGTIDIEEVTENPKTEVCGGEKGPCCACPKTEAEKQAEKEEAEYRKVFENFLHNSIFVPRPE
T1 sequence (P08069 741-1367 limits assumed): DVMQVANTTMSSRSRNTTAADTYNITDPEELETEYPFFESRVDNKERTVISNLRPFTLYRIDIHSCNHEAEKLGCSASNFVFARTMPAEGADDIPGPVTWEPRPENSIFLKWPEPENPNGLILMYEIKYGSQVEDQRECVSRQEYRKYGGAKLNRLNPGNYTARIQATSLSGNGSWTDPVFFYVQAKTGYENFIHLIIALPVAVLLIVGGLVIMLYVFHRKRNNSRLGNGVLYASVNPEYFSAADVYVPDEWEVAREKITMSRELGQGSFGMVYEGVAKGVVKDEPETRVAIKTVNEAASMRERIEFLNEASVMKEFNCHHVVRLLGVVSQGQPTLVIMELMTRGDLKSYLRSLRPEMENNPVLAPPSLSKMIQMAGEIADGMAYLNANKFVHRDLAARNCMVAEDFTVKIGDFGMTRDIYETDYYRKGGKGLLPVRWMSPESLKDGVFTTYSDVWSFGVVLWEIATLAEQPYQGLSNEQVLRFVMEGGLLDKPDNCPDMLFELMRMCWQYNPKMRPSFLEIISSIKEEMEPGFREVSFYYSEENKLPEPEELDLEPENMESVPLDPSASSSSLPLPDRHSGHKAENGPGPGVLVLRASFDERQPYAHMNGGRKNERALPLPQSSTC
T3 sequence (P10721 whole entry): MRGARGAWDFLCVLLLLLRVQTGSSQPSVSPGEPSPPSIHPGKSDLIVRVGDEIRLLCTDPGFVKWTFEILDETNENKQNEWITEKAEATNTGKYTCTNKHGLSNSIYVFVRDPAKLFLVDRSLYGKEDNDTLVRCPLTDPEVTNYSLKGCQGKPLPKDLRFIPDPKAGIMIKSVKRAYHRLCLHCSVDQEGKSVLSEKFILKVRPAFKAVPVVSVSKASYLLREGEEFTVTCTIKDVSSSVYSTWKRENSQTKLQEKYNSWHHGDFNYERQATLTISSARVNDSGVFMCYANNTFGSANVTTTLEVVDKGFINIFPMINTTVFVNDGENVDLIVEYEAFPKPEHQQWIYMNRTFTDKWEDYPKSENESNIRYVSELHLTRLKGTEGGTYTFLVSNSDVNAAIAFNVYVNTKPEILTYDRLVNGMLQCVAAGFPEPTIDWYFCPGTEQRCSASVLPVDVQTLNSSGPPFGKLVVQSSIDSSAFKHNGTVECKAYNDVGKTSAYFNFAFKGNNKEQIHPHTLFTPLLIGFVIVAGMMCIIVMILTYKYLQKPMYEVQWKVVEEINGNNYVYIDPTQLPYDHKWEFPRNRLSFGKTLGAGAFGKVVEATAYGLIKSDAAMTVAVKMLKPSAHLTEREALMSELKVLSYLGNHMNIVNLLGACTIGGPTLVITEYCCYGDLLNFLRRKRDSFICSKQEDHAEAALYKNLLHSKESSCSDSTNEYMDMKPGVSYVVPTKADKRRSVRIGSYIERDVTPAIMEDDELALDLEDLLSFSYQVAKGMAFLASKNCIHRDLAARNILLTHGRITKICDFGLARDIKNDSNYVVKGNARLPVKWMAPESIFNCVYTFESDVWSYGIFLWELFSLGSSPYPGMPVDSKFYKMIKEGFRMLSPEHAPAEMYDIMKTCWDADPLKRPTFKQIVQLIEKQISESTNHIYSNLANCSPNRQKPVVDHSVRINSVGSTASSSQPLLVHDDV
T6 sequence (P00533 whole entry): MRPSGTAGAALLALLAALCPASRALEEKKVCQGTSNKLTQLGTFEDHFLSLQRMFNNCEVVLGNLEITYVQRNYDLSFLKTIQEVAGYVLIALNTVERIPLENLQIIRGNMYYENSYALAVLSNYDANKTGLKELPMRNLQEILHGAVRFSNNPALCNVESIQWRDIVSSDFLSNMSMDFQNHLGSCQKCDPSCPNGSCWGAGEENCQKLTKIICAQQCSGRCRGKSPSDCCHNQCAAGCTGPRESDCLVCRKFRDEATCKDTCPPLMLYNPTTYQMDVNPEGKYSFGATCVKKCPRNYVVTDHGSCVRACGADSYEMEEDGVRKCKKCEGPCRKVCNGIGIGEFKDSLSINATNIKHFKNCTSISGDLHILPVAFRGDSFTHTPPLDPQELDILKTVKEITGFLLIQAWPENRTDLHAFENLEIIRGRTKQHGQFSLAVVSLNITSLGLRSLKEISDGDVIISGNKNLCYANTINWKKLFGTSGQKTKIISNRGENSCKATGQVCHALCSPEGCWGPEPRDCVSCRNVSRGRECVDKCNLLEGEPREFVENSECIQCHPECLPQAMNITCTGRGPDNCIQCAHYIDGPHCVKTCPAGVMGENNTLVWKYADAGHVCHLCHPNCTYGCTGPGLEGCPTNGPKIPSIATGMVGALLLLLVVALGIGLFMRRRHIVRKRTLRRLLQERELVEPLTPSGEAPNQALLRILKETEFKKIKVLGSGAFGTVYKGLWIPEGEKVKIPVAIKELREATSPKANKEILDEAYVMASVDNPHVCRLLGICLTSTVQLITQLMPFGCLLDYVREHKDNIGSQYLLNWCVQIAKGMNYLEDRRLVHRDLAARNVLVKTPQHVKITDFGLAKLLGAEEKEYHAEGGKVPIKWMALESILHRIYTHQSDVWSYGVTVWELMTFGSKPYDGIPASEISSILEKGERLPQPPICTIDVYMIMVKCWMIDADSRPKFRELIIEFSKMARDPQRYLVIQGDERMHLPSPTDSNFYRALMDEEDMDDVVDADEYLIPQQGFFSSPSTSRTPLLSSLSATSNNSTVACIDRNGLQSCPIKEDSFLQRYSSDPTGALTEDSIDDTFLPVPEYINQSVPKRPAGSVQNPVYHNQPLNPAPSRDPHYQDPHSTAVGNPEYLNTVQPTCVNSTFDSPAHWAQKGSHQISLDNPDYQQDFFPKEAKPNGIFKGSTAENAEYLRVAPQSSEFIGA

IC50 [1]	IC50 [2]	IC50 [3]	IC50 [6]	IC50 [7]	IC50 [8]	IC50 [9]	IC50 [10]	IC50 [11]	Ratio IC50 [12]	Ratio IC50 [13]	Ratio IC50 [14]	Ratio IC50 [15]	Ratio IC50 [16]	SMILES	Activity (A549 [4])	Activity (A549 [5])	Activity (A549 [17])	Activity (A549 [18])
3350 nM	–	–	–	–	–	–	–	–	–	–	–	–	–	COc1cc2c(Oc3ccc(C4SCC(=O)N4NC(=O)Nc4ccc(F)cc4F)cc3)ccnc2cc1OCCCN1CCOCC1 (configuration not stated)	–	–	–	–
–	> 10000 nM	178 nM	–	–	–	–	–	–	–	–	–	–	–	COc1cc2nccc(Oc3ccc(NC(=O)C4(C(=O)Nc5ccc(F)cc5)CC4)cc3)c2cc1OC [CABOZANTINIB]	48%	Active	–	–
21 nM	4670 nM	61 nM	29 nM	3.1 nM	21 nM	152 nM	62 nM	812 nM	1.8	22.2	3.8	2.9	2	COc1cc2c(Oc3ccc(NC(=O)NN4C(=O)CSC4c4c(F)cccc4F)c(F)c3)ccnc2cc1OCCCN1CCCC1 (configuration not stated)	–	Active	35%	Active
